Test results from ChEMBL document CHEMBL1255380, “Small molecule-mediated disruption of Wnt-dependent signaling in tissue regeneration and cancer” (Nat Chem Biol, 2009).
Active and inactive are the calls of the source. The rule behind the calls is not given here.

Legend:
[1] = Inhibition of Wnt3A/[…] pathway activity in mouse L cell expressing Wnt3A and STF assessed as decreased firefly luciferase reporter expression; type: cell-based
How it was run: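 L-Wnt-STF cells (mouse L-cells stably carrying SuperTopFlash firefly luciferase reporter, control reporter and Wnt3A expression construct), ~5K per well; compounds added 24 hrs after seeding; luciferase activities read 24 hrs later; IC50s calculated from these dose-dependent assays.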

DLD-1 [2] = assay: Decrease in beta-[…] accumulation in human DLD1 cells expressing in APC mutant; type: functional, cell-based
[3] = Inhibition of Wnt3A/[…] pathway activity in mouse L cell expressing Wnt3a assessed as inhibition of […] accumulation at 10 uM after 24 hrs by Western blot analysis; type: cell-based
Danio rerio = organism: Danio rerio; assay: Inhibition of caudal fin regeneration after mechanical resection in zebrafish at 10 uM after 7 days; type: functional, organism-based
How it was run: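 Zebrafish 3-6 months old anaesthetized in 0.02% Tricaine; half of caudal fin resected with razor blade; kept at 28°C in tank water with 10μM compound or DMSO; water and compound replenished daily over assay period.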

Axin-2 (Homo sapiens) [4] = target: Axin-2 (Homo sapiens) (UniProt Q9Y2T1); assay: Induction of Axin2 accumulation in human DLD1 cells by Western blot analysis; type: cell-based; conditions: DLD-1
How it was run: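 DLD-1 cells exposed to IWR compound at 10μM for a 48 hr assay period; protein levels assessed by Western blot of cell lysates.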

[5] = Inhibition of Wnt1/beta-[…] pathway activity in mouse L cell expressing Wnt1 and STF assessed as decreased firefly luciferase reporter expression; type: cell-based
[6] = Inhibition of Wnt3A/[…] pathway activity in mouse L cell expressing Wnt3a assessed as decrease in phosphorylated Dvl2 level at 10 uM after 24 hrs by Western blot analysis; type: cell-based
[7] = Inhibition of Wnt2/beta-[…] pathway activity in mouse L cell expressing Wnt2 and STF assessed as decreased firefly luciferase reporter expression; type: cell-based
[8] = Inhibition of Wnt3A/[…] pathway activity in mouse L cell expressing Wnt3a assessed as decrease in phosphorylated Lrp6 level at 10 uM after 24 hrs by Western blot analysis; type: cell-based
[9] = Inhibition of Wnt/beta-[…] pathway activity in mouse L cell expressing Wnt and STF assessed as decreased firefly luciferase reporter expression; type: cell-based
[10] = target: Protein Wnt-3a (Mus musculus) (UniProt P27467); assay: Inhibition of Wnt3A palmitoylation in mouse L cell expressing Wnt3a and overexpressing porcn by detergent solubility fractionation assessed as [3H]palmitate incorporation at 2.5 uM by autoradiography method
[11] = target: Protein Wnt-3a (Homo sapiens) (UniProt P56704); assay: Inhibition of lipidation of Wnt3A expressed in mouse L cell at 2 uM by detergent solubility fractionation assay; type: cell-based
[12] = Inhibition of Wnt3A/[…] pathway activity in mouse L cell expressing Wnt3a assessed as inhibition of […] accumulation at 5 uM after 24 hrs by Western blot analysis; type: cell-based
[13] = target: T1, Protein-serine O-palmitoleoyltransferase porcupine (Mus musculus) (UniProt Q9JJJ7); assay: Increase in porcn levels in mouse L cell expressing Wnt and STF; type: cell-based
T1 sequence (whole entry): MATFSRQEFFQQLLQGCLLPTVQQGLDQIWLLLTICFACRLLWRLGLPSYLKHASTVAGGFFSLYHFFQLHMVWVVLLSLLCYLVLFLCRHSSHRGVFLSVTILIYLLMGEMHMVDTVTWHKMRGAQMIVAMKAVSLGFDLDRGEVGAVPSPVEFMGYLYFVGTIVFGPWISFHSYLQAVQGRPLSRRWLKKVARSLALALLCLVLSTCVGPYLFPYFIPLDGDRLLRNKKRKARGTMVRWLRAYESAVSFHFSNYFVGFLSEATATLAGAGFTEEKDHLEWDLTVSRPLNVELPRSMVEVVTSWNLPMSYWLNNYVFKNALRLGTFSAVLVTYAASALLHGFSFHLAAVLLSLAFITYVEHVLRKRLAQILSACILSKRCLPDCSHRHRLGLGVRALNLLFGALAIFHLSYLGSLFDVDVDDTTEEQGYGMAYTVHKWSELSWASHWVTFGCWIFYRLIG

[14] = target: T1, Protein-serine O-palmitoleoyltransferase porcupine (Mus musculus); assay: Effect on porcn Endoplasmic reticulum localization in mouse L cell expressing Wnt and STF; type: cell-based
[15] = target: Protein Wnt-3a (Homo sapiens) (UniProt P56704); assay: Inhibition of Wnt3A secretion in mouse L cell expressing Wnt3a overexpressing Evi assessed as decreased Gaussia luciferase reporter expression at 0.25 uM to 1 uM; type: cell-based
How it was run: (§1)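 Wnt secretion test: L-cells transiently transfected with Wnt-Gaussia luciferase fusion construct, incubated with compounds immediately after transfection, GL activity measured 48 hrs later.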

[16] = Inhibition of Notch pathway in mouse L cells at 2.5 uM
[17] = target: T2, Protein-serine O-palmitoleoyltransferase porcupine (Homo sapiens) (UniProt Q9H237); assay: Inhibition of porcn-mediated Shh palmitoylation in human DLD1 lysate by detergent solubility fractionation assessed as [3H]palmitate incorporation at 2.5 uM by autoradiography method
T2 sequence (whole entry): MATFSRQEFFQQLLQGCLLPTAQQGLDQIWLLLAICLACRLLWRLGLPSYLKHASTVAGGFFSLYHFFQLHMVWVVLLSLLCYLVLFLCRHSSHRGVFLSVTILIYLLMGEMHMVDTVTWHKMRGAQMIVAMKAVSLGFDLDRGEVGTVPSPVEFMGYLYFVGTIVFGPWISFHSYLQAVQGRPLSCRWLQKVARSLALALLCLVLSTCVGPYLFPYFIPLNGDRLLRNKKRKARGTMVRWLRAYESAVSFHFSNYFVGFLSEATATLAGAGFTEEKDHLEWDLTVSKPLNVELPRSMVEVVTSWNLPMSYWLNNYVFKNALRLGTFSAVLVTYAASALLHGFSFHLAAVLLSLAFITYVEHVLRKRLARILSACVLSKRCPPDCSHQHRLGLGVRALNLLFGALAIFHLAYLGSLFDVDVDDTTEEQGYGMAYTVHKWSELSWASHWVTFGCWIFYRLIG

[18] = target: Protein Wnt-3a (Homo sapiens) (UniProt P56704); assay: Inhibition of Wnt3A activity in mouse L cell expressing Wnt3A and STF and overexpressing Evi assessed as decreased firefly luciferase reporter expression at 0.25 uM to 1 uM; type: cell-based
[19] = target: Sterol O-acyltransferase 1 (Mus musculus) (UniProt Q61263); assay: Inhibition of ACAT mediated Wnt3a pathway activity in mouse L cell expressing Wnt3a assessed as decreased firefly luciferase reporter expression at 0.25 uM to 1 uM; type: cell-based
[20] = target: Protein Wnt-3a (Homo sapiens) (UniProt P56704); assay: Inhibition of Wnt3A activity in mouse L cell expressing Wnt3A and STF and overexpressing porcn assessed as decreased firefly luciferase reporter expression at 0.25 uM to 1 uM; type: cell-based
[21] = target: Membrane-bound ghrelin O-acyltransferase MBOAT4 (Mus musculus) (UniProt P0C7A3); assay: Inhibition of GOAT mediated Wnt3a pathway activity in mouse L cell expressing Wnt3a assessed as decreased firefly luciferase reporter expression at 0.25 uM to 1 uM; type: cell-based
[22] = target: T2, Protein-serine O-palmitoleoyltransferase porcupine (Homo sapiens); assay: Displacement of IWP-PB from porcn in HEK293 lysate by Western blot analysis
[23] = target: Lysophospholipid acyltransferase 5 (Mus musculus) (UniProt Q91V01); assay: Inhibition of MBOAT5 mediated Wnt3a pathway activity in mouse L cell expressing Wnt3a assessed as decreased firefly luciferase reporter expression at 0.25 uM to 1 uM; type: cell-based
[24] = target: Membrane-bound glycerophospholipid O-acyltransferase 1 (Mus musculus) (UniProt Q8BH98); assay: Inhibition of MBOAT1 mediated Wnt3a pathway activity in mouse L cell expressing Wnt3a assessed as decreased firefly luciferase reporter expression at 0.25 uM to 1 uM; type: cell-based
[25] = Inhibition of Wnt3A/[…] pathway activity in mouse L cell expressing Wnt3a assessed as decrease in phosphorylated Lrp6 level at 5 uM after 24 hrs by Western blot analysis; type: cell-based
[26] = Inhibition of Wnt3A/[…] pathway activity in mouse L cell expressing Wnt3a assessed as decrease in phosphorylated Dvl2 level at 5 uM after 24 hrs by Western blot analysis; type: cell-based
[27] = target: Protein Wnt-3a (Homo sapiens) (UniProt P56704); assay: Inhibition of Wnt3A secretion in mouse L cell expressing Wnt3a overexpressing porcn assessed as decreased Gaussia luciferase reporter expression at 0.25 uM to 1 uM; type: cell-based; how it was run: as §1
[28] = target: Protein Wnt-3a (Homo sapiens) (UniProt P56704); assay: Inhibition of palmitoylation of Wnt3A expressed in mouse L cell by detergent solubility fractionation assessed as [3H]palmitate incorporation at 2.5 uM by autoradiography method; type: cell-based
[29] = target: Protein-cysteine N-palmitoyltransferase HHAT (Mus musculus) (UniProt Q8BMT9); assay: Inhibition of HHAT mediated Wnt pathway activity in mouse L cell expressing Wnt3a assessed as decreased firefly luciferase reporter expression at 0.25 uM to 1 uM; type: cell-based
[30] = target: Protein Wnt-3a (Mus musculus) (UniProt P27467); assay: Inhibition of Wnt3A lipidation in mouse L cell expressing Wnt3a and overexpressing porcn at 2 uM by detergent solubility fractionation assay; type: cell-based
[31] = target: Membrane-bound glycerophospholipid O-acyltransferase 2 (Mus musculus) (UniProt Q8R3I2); assay: Inhibition of MBOAT2 mediated Wnt3a pathway activity in mouse L cell expressing Wnt3a assessed as decreased firefly luciferase reporter expression at 0.25 uM to 1 uM; type: cell-based
[32] = target: T1, Protein-serine O-palmitoleoyltransferase porcupine (Mus musculus); assay: Inhibition of porcn-mediated Wnt5A palmitoylation in mouse L cell expressing Wnt5A and STF by detergent solubility fractionation assessed as [3H]palmitate incorporation at 2 uM by autoradiography method; type: cell-based
Axin-2 (Homo sapiens) [33] = target: Axin-2 (Homo sapiens) (UniProt Q9Y2T1); assay: Induction of Axin2 stabilization in human DLD1 cells assessed as inhibition of Wnt/beta-[…] pathway; type: cell-based; conditions: DLD-1
L [34] = assay: Effect on proteasome in mouse L cell expressing Wnt assessed as accumulation of Axin1 by Western blot analysis
How it was run: (§2)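 L-Wnt-STF cells (L-cells stably carrying Wnt3A, STF firefly luciferase reporter and control reporter) treated with IWR (10μM) or IWP (5μM) compounds, with or without cycloheximide (100μM), over 48 hrs; lysates probed by Western blot.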

L [35] = assay: Effect on proteasome in mouse L cell expressing Wnt assessed as accumulation of beta-[…] by Western blot analysis; how it was run: as §2
DLD-1 [36] = assay: Inhibition of Axin2 protein degradation in human DLD1 cells by Western blot analysis; type: functional, cell-based
How it was run: (§3)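 DLD-1 cells treated over a 48 hr assay period with IWR compound (10μM), with or without cycloheximide (100μM); Axin2 protein assessed by Western blot.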

Cos1 = assay: Effect on Axin2 subcellular redistribution in african green monkey Cos1 cells by immunostaining method; type: cell-based; conditions: Chlorocebus aethiops
DLD-1 [37] = assay: Inhibition of Axin2 protein degradation in human DLD1 cells by Western blot analysis in presence of 100 uM cyclohexamide; type: functional, cell-based; how it was run: as §3
[38] = target: Protein Wnt (Danio rerio) (UniProt Q6IYD9); conditions: 10 uM
HEK293 = assay: Effect on interaction between Axin1-GFP and PP2A in HEK293 cell lysate at 10 uM by Western blot analysis; type: cell-based; conditions: Homo sapiens
L929 = assay: Decrease in beta-[…] accumulation in APC-deficient mouse L cell; type: functional, cell-based

Sequence of Axin-2 (Homo sapiens) (Q9Y2T1 whole entry): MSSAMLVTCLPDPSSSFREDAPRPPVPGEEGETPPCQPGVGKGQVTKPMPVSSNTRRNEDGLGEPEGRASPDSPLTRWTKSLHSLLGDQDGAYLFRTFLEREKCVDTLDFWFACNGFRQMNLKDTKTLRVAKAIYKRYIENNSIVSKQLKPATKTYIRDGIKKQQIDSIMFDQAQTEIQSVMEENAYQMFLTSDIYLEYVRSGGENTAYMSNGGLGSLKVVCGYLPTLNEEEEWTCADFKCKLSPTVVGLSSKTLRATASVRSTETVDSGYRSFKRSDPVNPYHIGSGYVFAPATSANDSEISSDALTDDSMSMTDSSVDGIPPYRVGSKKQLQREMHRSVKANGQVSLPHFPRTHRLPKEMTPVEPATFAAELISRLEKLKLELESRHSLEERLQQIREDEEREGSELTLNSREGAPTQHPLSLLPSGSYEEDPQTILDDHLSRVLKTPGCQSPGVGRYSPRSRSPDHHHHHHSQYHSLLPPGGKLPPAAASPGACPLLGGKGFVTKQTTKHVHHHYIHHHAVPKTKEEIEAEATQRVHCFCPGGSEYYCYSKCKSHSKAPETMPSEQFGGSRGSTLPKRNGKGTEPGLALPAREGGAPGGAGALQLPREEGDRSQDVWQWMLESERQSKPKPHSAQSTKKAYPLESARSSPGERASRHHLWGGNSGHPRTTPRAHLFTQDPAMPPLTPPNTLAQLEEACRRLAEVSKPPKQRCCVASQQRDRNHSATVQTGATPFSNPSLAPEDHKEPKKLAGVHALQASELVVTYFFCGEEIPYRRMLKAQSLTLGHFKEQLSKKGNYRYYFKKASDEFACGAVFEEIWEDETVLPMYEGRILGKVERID
Sequence of Protein Wnt-3a (Homo sapiens) (P56704 whole entry, the tested form may be a part): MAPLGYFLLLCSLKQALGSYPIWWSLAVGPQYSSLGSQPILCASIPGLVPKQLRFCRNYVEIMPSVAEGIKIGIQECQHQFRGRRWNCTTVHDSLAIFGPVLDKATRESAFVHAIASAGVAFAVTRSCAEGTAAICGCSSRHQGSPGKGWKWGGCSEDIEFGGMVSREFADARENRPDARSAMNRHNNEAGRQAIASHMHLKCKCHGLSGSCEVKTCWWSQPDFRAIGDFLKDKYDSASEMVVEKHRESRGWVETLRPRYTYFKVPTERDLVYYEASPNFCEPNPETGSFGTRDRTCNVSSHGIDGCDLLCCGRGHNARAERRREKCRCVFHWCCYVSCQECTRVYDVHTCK
Sequence of Protein Wnt-3a (Mus musculus) (P27467 whole entry): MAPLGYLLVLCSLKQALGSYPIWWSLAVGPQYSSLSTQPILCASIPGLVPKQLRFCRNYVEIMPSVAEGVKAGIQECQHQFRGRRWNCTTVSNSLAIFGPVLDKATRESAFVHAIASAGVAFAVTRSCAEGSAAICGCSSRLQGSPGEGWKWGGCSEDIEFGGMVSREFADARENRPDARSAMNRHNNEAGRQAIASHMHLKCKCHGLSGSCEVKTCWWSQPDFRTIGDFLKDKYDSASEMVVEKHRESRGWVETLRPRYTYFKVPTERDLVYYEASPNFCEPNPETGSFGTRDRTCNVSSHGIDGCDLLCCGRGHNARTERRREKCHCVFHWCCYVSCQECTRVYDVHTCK
Sequence of Membrane-bound glycerophospholipid O-acyltransferase 2 (Mus musculus) (Q8R3I2 whole entry): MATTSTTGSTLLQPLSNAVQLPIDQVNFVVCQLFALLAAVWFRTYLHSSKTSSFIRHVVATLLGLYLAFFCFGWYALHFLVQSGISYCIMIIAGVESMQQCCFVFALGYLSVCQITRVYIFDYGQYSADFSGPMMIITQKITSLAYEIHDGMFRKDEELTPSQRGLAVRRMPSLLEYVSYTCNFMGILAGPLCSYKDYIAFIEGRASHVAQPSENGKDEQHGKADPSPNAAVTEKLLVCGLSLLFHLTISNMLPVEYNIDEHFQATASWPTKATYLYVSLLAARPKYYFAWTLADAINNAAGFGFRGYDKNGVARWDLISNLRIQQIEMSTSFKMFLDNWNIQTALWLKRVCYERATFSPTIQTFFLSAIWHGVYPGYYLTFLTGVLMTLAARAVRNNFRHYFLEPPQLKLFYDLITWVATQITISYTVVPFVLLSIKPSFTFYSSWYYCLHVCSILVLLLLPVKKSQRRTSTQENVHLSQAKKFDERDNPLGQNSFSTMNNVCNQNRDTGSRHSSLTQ
Sequence of Lysophospholipid acyltransferase 5 (Mus musculus) (Q91V01 whole entry): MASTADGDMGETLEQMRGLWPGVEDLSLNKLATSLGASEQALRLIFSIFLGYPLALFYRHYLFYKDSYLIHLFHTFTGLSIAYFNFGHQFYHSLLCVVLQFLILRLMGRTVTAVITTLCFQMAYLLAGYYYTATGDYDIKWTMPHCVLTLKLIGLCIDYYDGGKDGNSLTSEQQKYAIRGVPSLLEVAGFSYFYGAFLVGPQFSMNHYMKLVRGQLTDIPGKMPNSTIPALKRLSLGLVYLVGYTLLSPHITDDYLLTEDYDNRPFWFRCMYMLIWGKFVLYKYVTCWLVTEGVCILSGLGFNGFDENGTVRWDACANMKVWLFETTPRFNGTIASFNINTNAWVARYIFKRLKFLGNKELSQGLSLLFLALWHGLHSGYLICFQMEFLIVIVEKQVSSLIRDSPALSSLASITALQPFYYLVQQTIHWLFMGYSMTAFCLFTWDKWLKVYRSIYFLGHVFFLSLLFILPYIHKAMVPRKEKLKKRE
Sequence of Protein-cysteine N-palmitoyltransferase HHAT (Mus musculus) (Q8BMT9 whole entry): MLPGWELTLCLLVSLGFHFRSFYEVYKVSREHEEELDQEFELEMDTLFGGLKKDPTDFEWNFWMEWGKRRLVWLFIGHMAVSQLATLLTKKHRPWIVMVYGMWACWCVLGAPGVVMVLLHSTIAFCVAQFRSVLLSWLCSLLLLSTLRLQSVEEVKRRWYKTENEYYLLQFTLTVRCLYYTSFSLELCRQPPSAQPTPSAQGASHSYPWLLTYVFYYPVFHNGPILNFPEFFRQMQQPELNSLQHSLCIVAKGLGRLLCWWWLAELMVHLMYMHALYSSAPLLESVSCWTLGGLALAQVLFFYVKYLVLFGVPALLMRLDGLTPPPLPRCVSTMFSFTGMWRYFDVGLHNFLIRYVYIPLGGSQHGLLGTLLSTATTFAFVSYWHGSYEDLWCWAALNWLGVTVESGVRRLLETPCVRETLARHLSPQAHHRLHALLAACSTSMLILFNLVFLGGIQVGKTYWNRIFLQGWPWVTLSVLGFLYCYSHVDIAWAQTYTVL
Sequence of Protein Wnt (Danio rerio) (Q6IYD9 as listed by the source): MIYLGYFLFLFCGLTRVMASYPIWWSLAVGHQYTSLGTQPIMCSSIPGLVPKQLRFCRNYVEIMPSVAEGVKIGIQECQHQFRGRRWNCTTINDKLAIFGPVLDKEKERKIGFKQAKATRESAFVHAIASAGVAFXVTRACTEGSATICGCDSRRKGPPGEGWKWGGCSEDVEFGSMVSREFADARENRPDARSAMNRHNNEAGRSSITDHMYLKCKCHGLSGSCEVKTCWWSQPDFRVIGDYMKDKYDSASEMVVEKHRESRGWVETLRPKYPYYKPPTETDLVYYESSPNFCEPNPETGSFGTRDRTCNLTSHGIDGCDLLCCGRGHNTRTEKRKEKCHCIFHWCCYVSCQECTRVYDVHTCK
Sequence of Membrane-bound ghrelin O-acyltransferase MBOAT4 (Mus musculus) (P0C7A3 whole entry): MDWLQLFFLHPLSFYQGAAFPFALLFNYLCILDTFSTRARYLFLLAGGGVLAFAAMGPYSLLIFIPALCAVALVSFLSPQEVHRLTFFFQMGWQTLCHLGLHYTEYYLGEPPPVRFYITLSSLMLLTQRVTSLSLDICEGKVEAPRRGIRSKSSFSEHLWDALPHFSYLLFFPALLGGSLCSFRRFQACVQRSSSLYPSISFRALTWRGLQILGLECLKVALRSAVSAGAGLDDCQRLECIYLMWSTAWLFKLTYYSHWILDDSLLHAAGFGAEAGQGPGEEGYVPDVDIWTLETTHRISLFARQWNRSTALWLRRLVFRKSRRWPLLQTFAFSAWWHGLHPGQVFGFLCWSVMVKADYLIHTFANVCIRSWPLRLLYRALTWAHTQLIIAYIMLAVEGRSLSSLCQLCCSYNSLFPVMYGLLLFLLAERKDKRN
Sequence of Membrane-bound glycerophospholipid O-acyltransferase 1 (Mus musculus) (Q8BH98 whole entry): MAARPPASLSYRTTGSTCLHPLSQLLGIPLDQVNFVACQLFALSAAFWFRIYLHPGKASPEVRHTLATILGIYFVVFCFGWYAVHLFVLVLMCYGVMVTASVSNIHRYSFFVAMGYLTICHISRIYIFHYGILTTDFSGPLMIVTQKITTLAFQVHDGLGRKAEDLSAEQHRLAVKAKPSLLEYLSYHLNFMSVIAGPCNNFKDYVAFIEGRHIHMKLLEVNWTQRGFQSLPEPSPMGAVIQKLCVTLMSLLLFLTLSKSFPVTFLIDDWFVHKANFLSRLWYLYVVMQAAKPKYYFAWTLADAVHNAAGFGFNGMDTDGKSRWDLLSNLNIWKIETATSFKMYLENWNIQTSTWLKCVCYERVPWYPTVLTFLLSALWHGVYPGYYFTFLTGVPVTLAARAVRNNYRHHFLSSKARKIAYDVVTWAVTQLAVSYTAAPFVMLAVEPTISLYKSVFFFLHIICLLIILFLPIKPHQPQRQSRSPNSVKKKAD
Sequence of Sterol O-acyltransferase 1 (Mus musculus) (Q61263 whole entry): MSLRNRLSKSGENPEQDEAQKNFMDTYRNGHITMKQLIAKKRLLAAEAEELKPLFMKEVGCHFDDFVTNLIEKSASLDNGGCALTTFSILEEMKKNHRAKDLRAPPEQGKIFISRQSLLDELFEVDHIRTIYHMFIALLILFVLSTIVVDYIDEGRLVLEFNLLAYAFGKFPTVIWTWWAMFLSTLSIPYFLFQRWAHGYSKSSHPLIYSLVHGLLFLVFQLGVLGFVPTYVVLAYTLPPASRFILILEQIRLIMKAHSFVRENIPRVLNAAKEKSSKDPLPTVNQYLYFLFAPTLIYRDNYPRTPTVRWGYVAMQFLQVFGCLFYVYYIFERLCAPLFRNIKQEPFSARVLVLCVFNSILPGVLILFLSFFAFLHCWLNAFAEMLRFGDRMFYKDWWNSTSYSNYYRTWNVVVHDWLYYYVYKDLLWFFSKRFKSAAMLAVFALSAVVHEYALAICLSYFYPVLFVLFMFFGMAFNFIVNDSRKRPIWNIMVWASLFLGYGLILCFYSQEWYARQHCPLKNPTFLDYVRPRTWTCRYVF

Cc1ccnc2c(NC(=O)c3ccc(N4C(=O)[C@@H]5[C@H](C4=O)[C@@H]4C=C[C@H]5C4)cc3)cccc12
inhibition [1]: Active
inhibition (DLD-1 [2]): Active
inhibition [3]: Active
inhibition (Danio rerio): Active
Activity (Axin-2 (Homo sapiens) [4]): Active
inhibition [5]: Active
inhibition [6]: inactive
inhibition [7]: Active
inhibition [8]: inactive
IC50 [9]: 230 nM

Cc1ccc2nc(NC(=O)CSc3nc4c(c(=O)n3-c3ccccc3)SCC4)sc2c1
inhibition [10]: inactive
inhibition [11]: Active
inhibition [12]: Active
inhibition (Danio rerio): inactive
Activity [13]: Active
Activity [14]: inactive
inhibition [15]: inactive
inhibition [16]: inactive
inhibition [17]: inactive
inhibition [18]: inactive
inhibition [19]: inactive
inhibition [20]: inactive
inhibition [21]: inactive
inhibition [22]: Active
inhibition [23]: inactive
inhibition [24]: inactive
inhibition [25]: Active
inhibition [26]: Active
inhibition [27]: inactive
inhibition [28]: Active
inhibition [29]: inactive
inhibition [30]: Active
inhibition [31]: inactive
inhibition [32]: Active

O=C(Nc1cccc2cccnc12)c1ccc(N2C(=O)[C@@H]3[C@H](C2=O)[C@@H]2C=C[C@H]3C2)cc1
inhibition [1]: Active
inhibition (DLD-1 [2]): Active
inhibition [3]: Active
Activity (Axin-2 (Homo sapiens) [33]): Active
Activity (L [34]): inactive
Activity (L [35]): inactive
inhibition (Danio rerio): Active
Activity (Axin-2 (Homo sapiens) [4]): Active
inhibition [5]: Active
inhibition (DLD-1 [36]): Active
Activity (Cos1): inactive
inhibition (DLD-1 [37]): inactive
inhibition [6]: inactive
inhibition [38]: Active
Activity (HEK293): inactive
inhibition [7]: Active
inhibition [8]: inactive
inhibition (L929): Active
